Tests used:
[1] = molecular target: T1, Nuclear receptor subfamily 1 group I member 2 (Homo sapiens, UniProt O75469); experiment: Minimum effective concentration required to inhibit pregnane X receptor (PXR)
T1 sequence (O75469 whole entry): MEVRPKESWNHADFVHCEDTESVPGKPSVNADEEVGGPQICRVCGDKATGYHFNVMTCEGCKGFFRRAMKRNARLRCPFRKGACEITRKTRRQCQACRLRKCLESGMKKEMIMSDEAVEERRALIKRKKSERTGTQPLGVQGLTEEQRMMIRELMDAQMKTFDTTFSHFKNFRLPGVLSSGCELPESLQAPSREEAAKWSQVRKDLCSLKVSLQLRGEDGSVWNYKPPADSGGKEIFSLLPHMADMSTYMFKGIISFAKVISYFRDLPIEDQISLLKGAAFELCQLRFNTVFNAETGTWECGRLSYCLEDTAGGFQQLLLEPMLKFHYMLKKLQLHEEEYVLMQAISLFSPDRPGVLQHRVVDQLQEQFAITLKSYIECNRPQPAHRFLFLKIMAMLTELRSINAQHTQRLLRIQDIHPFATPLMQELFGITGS
How it was run: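 U2OS cells (1 × 10^6 per 10 cm dish) were calcium-phosphate transfected with the receptor expression vector (2 µg; Gal4 fusions for PXR and PPARα), the matching reporter (4 µg) and pCMV-β-galactosidase (4 µg). They were cultured 12 h, PBS-washed, given fresh medium 4 h, trypsinized and exposed to drugs 20 h. Luciferase/CAT activity normalized to β-galactosidase as stimulation index; triplicate cultures.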

[2] = molecular target: T2, Peroxisome proliferator-activated receptor gamma (Homo sapiens) (UniProt P37231); experiment: Minimum effective concentration required to inhibit Peroxisome proliferator activated receptor gamma (PPAR gamma)
T2 sequence (whole entry): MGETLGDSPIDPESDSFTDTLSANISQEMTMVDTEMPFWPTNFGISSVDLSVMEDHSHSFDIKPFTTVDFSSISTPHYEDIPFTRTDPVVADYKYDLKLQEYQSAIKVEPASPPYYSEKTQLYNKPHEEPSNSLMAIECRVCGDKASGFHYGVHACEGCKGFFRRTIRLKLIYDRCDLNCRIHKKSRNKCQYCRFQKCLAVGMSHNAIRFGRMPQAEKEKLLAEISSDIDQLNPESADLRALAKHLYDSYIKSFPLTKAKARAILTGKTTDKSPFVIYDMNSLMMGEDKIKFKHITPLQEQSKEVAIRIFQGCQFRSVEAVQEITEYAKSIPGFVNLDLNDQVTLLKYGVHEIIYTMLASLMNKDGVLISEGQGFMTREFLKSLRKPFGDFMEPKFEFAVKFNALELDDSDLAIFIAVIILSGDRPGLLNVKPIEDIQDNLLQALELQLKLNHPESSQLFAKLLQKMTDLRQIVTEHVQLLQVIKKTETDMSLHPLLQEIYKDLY

[3] = molecular target: T1, Nuclear receptor subfamily 1 group I member 2; experiment: Minimum effective concentration required to activate pregnane X receptor (PXR)
U2OS (Homo sapiens) = experiment: Concentration required for inhibition of U2OS cell growth
Estrogen receptor = molecular target: T3, Estrogen receptor (Homo sapiens, UniProt P03372); experiment: Minimum effective concentration required to activate Estrogen receptor 1 (ER alpha); Not detected
T3 sequence (P03372 whole entry): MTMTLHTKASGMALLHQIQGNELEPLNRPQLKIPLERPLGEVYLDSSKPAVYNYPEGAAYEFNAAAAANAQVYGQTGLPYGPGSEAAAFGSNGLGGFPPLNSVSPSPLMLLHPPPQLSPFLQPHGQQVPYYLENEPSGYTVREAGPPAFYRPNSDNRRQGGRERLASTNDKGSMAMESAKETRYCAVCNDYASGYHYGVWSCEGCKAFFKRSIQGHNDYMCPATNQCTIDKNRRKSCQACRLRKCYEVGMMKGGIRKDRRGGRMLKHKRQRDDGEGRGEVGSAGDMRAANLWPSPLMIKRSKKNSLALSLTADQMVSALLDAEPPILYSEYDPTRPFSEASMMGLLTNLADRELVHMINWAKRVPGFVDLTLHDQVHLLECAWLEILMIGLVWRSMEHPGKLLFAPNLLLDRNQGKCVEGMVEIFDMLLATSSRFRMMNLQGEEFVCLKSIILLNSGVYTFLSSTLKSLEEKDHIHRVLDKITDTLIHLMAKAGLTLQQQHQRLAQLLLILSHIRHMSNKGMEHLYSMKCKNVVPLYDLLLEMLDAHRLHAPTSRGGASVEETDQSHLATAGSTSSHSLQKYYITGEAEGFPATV

Estrogen receptor beta = Estrogen receptor beta (Homo sapiens, UniProt Q92731); experiment: Minimum effective concentration required to activate Estrogen receptor 2 (ER beta); Not detected
Chain of Estrogen receptor beta (Q92731 whole entry): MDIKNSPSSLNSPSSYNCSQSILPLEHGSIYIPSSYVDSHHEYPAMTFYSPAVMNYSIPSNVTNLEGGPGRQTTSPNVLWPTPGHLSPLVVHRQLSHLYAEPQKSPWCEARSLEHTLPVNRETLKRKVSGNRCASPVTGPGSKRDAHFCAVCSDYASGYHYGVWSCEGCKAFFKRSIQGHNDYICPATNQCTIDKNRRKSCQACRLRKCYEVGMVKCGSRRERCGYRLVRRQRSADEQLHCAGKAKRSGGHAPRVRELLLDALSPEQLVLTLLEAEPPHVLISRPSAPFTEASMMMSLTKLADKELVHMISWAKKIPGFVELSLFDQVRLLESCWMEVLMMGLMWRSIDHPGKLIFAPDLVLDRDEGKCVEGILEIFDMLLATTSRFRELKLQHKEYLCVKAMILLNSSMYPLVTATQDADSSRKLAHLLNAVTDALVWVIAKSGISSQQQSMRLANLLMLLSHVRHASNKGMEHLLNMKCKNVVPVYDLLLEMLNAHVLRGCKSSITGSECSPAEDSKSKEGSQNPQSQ

[4] = molecular target: T2, Peroxisome proliferator-activated receptor gamma (Homo sapiens); experiment: Minimum effective concentration required to activate Peroxisome proliferator activated receptor gamma (PPAR gamma)

Row | SMILES | MEC [1] [µM] | MEC [2] [µM] | MEC [3] [µM] | IC50 (U2OS (Homo sapiens)) [µM] | MEC (Estrogen receptor) | MEC (Estrogen receptor beta) | MEC [4] [µM]
1 | CC(/C=C/[C@@]1(C)[C@H](C)CCC(=O)[C@@H]1C)=C\Cc1c(O)c(C=O)c(C)c(Cl)c1OC(=O)c1ccccn1 | 1 | 3 |  |  |  |  | 
2 | COc1c(C=O)c(C)c(Cl)c(OC(=O)c2ccccn2)c1C/C=C(C)/C=C/[C@@]1(C)[C@H](C)CCC(=O)[C@@H]1C | 1 | 30 |  |  |  |  | 
3 | C/C(=C\Cc1c(O)c(C=O)c(C)c(Cl)c1OC(=O)c1ccncc1)CC/C=C(\C)[C@@H]1CC(=O)C(C)(C)O1 |  |  | 10 | 10 | Not Active | Not Active | 
4 | COc1c(C=O)c(C)c(Cl)c(O)c1C/C=C(C)/C=C/[C@@]1(C)[C@H](C)CCC(=O)[C@@H]1C |  |  | 1 | 5.6 | Not Active | Not Active | 10
5 | COc1c(C=O)c(C)c(Cl)c(OC(=O)c2ccncc2)c1C/C=C(C)/C=C/[C@@]1(C)[C@H](C)CCC(=O)[C@@H]1C | 3 | 0.3 |  |  |  |  | 
6 | COc1c(C=O)c(C)c(Cl)c(OC(=O)c2cccnc2)c1C/C=C(C)/C=C/[C@@]1(C)[C@H](C)CCC(=O)[C@@H]1C |  |  | 10 | 37 | Not Active | Not Active | 100
7 | COc1c(C=O)c(C)c(Cl)c(OC(C)=O)c1C/C=C(\C)CC/C=C(\C)[C@@H]1CC(=O)C(C)(C)O1 |  |  | 1 | 10 | Not Active | Not Active | 
8 | COc1c(C=O)c(C)c(Cl)c(O)c1C/C=C(\C)CC/C=C(\C)[C@@H]1CC(=O)C(C)(C)O1 |  |  | 1 | 18 | Not Active | Not Active | 30
9 | C/C(=C\Cc1c(O)c(C=O)c(C)c(Cl)c1OCC(=O)O)CC/C=C(\C)[C@@H]1CC(=O)C(C)(C)O1 |  |  | 30 | 32 | Not Active | Not Active | 
10 | Cc1c(C=O)cc2c(c1Cl)OC(C)(/C=C/[C@]1(C)C(C)C(=O)CC[C@H]1C)CC2 (some centres not stated) |  |  | 1 | 18 | Not Active | Not Active | 
11 | COc1c(Cl)c(C)c(C=O)c(O)c1C/C=C(C)/C=C/[C@@]1(C)[C@H](C)CCC(=O)[C@@H]1C |  |  | 1 | 1.8 | Not Active | Not Active | 
12 | COc1c(Cl)c(C)c(C=O)c(O)c1C/C=C(\C)CC/C=C(\C)[C@@H]1CC(=O)C(C)(C)O1 |  |  | 1 | 5.6 | Not Active | Not Active | 
13 | CC(/C=C/[C@@]1(C)[C@H](C)CCC(=O)[C@@H]1C)=C\Cc1c(O)c(C=O)c(C)c(Cl)c1OC(=O)CCCC(=O)O |  |  | 1 | 0.6 | Not Active | Not Active | 10
14 | CC(/C=C/[C@@]1(C)[C@H](C)CCC(=O)[C@@H]1C)=C\Cc1c(O)c(C=O)c(C)c(Cl)c1OC(=O)c1ccncc1 |  |  | 1 | 10 | Not Active | Not Active | 10
15 | COc1c(Cl)c(C)c(C(=O)O)c(OC)c1C/C=C(C)/C=C/[C@@]1(C)[C@H](C)CCC(=O)[C@@H]1C |  |  | 1 | 56 | Not Active | Not Active | 
16 | Cc1c(Cl)c(O)c2c(c1C=O)OC(C)(/C=C/[C@]1(C)C(C)C(=O)CC[C@H]1C)CC2 (some centres not stated) |  |  | 3 | 56 | Not Active | Not Active | 
17 | CC(=O)Oc1c(Cl)c(C)c(C=O)c(O)c1C/C=C(\C)CC/C=C(\C)[C@@H]1CC(=O)C(C)(C)O1 |  |  | 1 | 10 | Not Active | Not Active | 
18 | CCOC(=O)COc1c(Cl)c(C)c(C=O)c(OC)c1C/C=C(C)/C=C/[C@@]1(C)[C@H](C)CCC(=O)[C@@H]1C |  |  | 1 | 3.2 | Not Active | Not Active | 3
19 | CC(/C=C/[C@@]1(C)[C@H](C)CCC(=O)[C@@H]1C)=C\Cc1c(O)c(C=O)c(C)c(Cl)c1OCC(=O)O |  |  | 30 | 56 | Not Active | Not Active | 30
20 | C/C(=C\Cc1c(O)c(C=O)c(C)c(Cl)c1OC(=O)c1cccnc1)CC/C=C(\C)[C@@H]1CC(=O)C(C)(C)O1 |  |  | 10 | 10 | Not Active | Not Active | 
21 | COc1c(Cl)c(C)c(C=O)c(OC)c1CC1OC1(C)/C=C/[C@@]1(C)[C@H](C)CCC(=O)[C@@H]1C (some centres not stated) |  |  | 1 | 10 | Not Active | Not Active | 
22 | Cc1c(Cl)c2c(c(O)c1C=O)CC(CC(C)(O)/C=C/[C@@]1(C)[C@H](C)CCC3(OCCO3)[C@@H]1C)O2 (some centres not stated) |  |  | 3 | 18 | Not Active | Not Active | 
23 | C/C(=C\Cc1c(O)c(Cl)c(C)c(C=O)c1O)CC/C=C(\C)[C@@H]1CC(=O)C(C)(C)O1 [ASCOFURANONE] |  |  | 3 | 3.2 | Not Active | Not Active | 
24 | C/C(=C\Cc1c(O)c(C=O)c(C)c(Cl)c1OC(=O)CCCC(=O)O)CC/C=C(\C)[C@@H]1CC(=O)C(C)(C)O1 |  |  | 10 | 3.2 | Not Active | Not Active | 
25 | COc1c(C=O)c(C)c(Cl)c(OCC(=O)O)c1C/C=C(C)/C=C/[C@@]1(C)[C@H](C)CCC(=O)[C@@H]1C |  |  | 3 | 56 | Not Active | Not Active | 3
26 | CC(/C=C/[C@@]1(C)[C@H](C)CCC(=O)[C@@H]1C)=C\Cc1c(O)c(C=O)c(C)c(Cl)c1OC(=O)c1cccnc1 |  |  | 3 | 4.7 | Not Active | Not Active | 10
